# Test results taken from PubChem BioAssay AID504346 (Broad Institute, 2011).
# Calls of active or inactive are those of the source.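 Rule for the calls: active = fitted curve reaches 10% of the positive control caspase activation at or below the top valid tested dose; inactive = signal shifts the opposite way, plus the rest.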
# Experiments:
# [1] = caspase activation in unprimed MEWO cells, dose response, counter-screen for Bcl2-A1 inhibitor project, cell-based, human MEWO, caspase luminescence, dry powder, set 3 (AID 504346); details: MEWO unprimed cells, caspase-Glo luminescence, 3 h; at 35 µM (top of the series)
# Method in brief: (§1)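 Test system: unprimed human MEWO cells engineered to express A1 / Input: 2500 cells/well / Buffer or medium: RPMI-1640 plus 10% FBS / Dosing: compound delivered to cells by pin transfer / Timing: 3 h compound at 37 °C, 1 h reagent at RT / Technique: CaspaseGlo luminescence / Evaluation: caspase activation level per well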
# [2] = tested on: MEWO unprimed cells, caspase-Glo luminescence, 3 h; assay: as above
# Method in brief: as §1
Structure (SMILES),caspase activation [1],AC10 [2]
O=C(COc1ccc(Cl)cc1Cl)NNc1nc(N2CCOCC2)nc(N2CCOCC2)n1,-0.692% (inactive),–
Cn1c(=O)c([N+](=O)[O-])c(Cl)c2ccccc21,8.42% (inactive),–
CCn1c(=O)c([N+](=O)[O-])c(Sc2ccc(C)cc2)c2ccccc21,2.11% (inactive),–
COc1ccc(CCNc2nc(N3CCOCC3)nc(N3CCOCC3)n2)cc1OC,0.746% (inactive),–
COc1ccc(N2CCN(c3nc(NCCc4ccc(OC)c(OC)c4)nc(N4CCOCC4)n3)CC2)cc1,-0.115% (inactive),–
CCn1c(=O)c(Sc2ccc(C)cc2)c(Sc2ccc(C)cc2)c2ccccc21,1.36% (inactive),–
COc1c([N+](=O)[O-])c(=O)n(C)c2ccccc12,-0.158% (inactive),–
O=c1c([N+](=O)[O-])c(Cl)c2ccccc2n1Cc1ccccc1,–,33.6 µM
O=c1[nH]c2ccccc2c(O)c1[N+](=O)[O-],-0.15% (inactive),–
COc1nc2ccccc2c(Cl)c1[N+](=O)[O-],0.103% (inactive),–
CCn1c(=O)c([N+](=O)[O-])c(Cl)c2ccccc21,5.44% (inactive),–
Cc1ccc(S(=O)(=O)c2c([N+](=O)[O-])c(=O)n(C)c3ccccc23)cc1,2.24% (inactive),–
COCCn1c(=O)c(Sc2ccc(C)cc2)c(Sc2ccc(C)cc2)c2ccccc21,1.05% (inactive),–
COCCn1c(=O)c([N+](=O)[O-])c(Sc2ccc(C)cc2)c2ccccc21,1.99% (inactive),–
CC1(C)CCC(c2ccc(Cl)cc2)=C(CN2CCN(c3ccc(C(=O)NS(=O)(=O)c4ccc(N[C@H](CCN5CCOCC5)CSc5ccccc5)c(S(=O)(=O)C(F)(F)F)c4)cc3)CC2)C1,–,3.09 µM
Cc1ccc(Sc2c(Sc3ccc(C)cc3)c3ccccc3n(C)c2=O)cc1,0.838% (inactive),–
O=c1[nH]c2ccccc2c(Cl)c1[N+](=O)[O-],–,> 35 µM (inactive)
Cc1ccc(Sc2c([N+](=O)[O-])c(=O)n(Cc3ccccc3)c3ccccc23)cc1,0.173% (inactive),–
COCCn1c(=O)c([N+](=O)[O-])c(Cl)c2ccccc21,–,> 35 µM (inactive)
Cn1c(=O)c([N+](=O)[O-])c(Sc2ccccn2)c2ccccc21,3.69% (inactive),–
COc1nc2ccccc2c(Sc2ccc(C)cc2)c1[N+](=O)[O-],0.891% (inactive),–
C/C(=N\Nc1nc(N2CCCCC2)nc(N2CCCCC2)n1)c1ccc(F)cc1,-0.441% (inactive),–
COc1ccc(CCNc2nc(N3CCCC3)nc(N3CCCC3)n2)cc1OC,0.039% (inactive),–
Cn1c(=O)c(Sc2ccccn2)c(Sc2ccccn2)c2ccccc21,-0.272% (inactive),–
Cn1c(=O)c([N+](=O)[O-])c(S(C)(=O)=O)c2ccccc21,–,> 35 µM (inactive)
Cc1ccc(Sc2c([N+](=O)[O-])c(=O)n(C)c3ccccc23)cc1,1.27% (inactive),–
Cc1ccc(Sc2c(Sc3ccc(C)cc3)c3ccccc3n(Cc3ccccc3)c2=O)cc1,0.136% (inactive),–
